Results taken from article PMC6282443 (Journal of Enzyme Inhibition and Medicinal Chemistry, 2018).
Entries after “also recorded” stand apart in the source; their conditions may differ. Where two headings read alike, the source gives them in different places. Values belong to the compound of their own block, whether it stands above or below them.

Columns and labels:
[1] = system: T790M/L858R double mutant over wild-type EGFR; conditions: cited from earlier work
A549 cells [2] = assay: Cell cycle distribution by flow cytometry; type: cell-based, human
A549 cells [3] = assay: Acridine orange; type: cell-based, human; conditions: A549, AO single staining
MCF-7 cells = assay: MTT anti-proliferative assay, MCF-7; type: cell-based, human; conditions: read-out: Anti-proliferative activity IC50, MCF-7
A549 cells [4] = assay: Annexin V-FITC/PI apoptosis assay by flow cytometry; type: cell-based, human; conditions: A549, 2.5 μM, 48 h; untreated control 12.18%
Summary of the method: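 A549 cells seeded at 1 × 10^6 cells/well in RPMI 1640 and exposed to test compound for 48 h. Cells stained with Annexin V-FITC and propidium iodide for 30 min at 4 °C in the dark, then analysed by flow cytometry to give quadrant populations.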

H1975 cells = type: cell-based, human
HepG2 cells = assay: MTT anti-proliferative assay, HepG2; type: cell-based, human; conditions: read-out: Anti-proliferative activity IC50, HepG2
A549 cells [5] = assay: cells; type: cell-based, human; conditions: read-out: Anti-proliferative activity IC50, A549

Compound: C=CC(=O)Nc1cc(Nc2nccc(-c3cn(C)c4ccccc34)n2)c(OC)cc1N(C)CCN(C)C [AZD9291]
- selectivity for the T790M/L858R double mutant over wild-type EGFR [1]: 200 fold

- IC50 (MCF-7 cells; Homo sapiens, MCF7, 72 h): 2.37 ± 0.34 µM
- IC50 (HepG2 cells; Homo sapiens, HepG2, 72 h): 4.63 ± 0.36 µM
- IC50 (A549 cells [5]; Homo sapiens, A549, 72 h): 5.9 ± 0.25 µM
Compound: O=C(N/N=C/c1cnc(N2CCCC2)nc1)Nc1cc2c(Nc3ccc(F)c(Cl)c3)ncnc2cc1O[C@H]1CCOC1 [Compound 14, (S,E)-N-(4-((3-chloro-4-fluorophenyl)amino)-7-((tetrahydrofuran-3-yl)oxy)quinazolin-6-yl)-2-((2-(pyrrolidin-1-yl)pyrimidin-5-yl)methylene)hydrazine-1-carboxamide]
- cell cycle arrest phase (in words) (A549 cells [2]; A549): S phase arrest; also recorded: arrested the cell cycle at the S phase
- proportion of cells in S phase (A549 cells [2]; A549, 2.5 μM): 50.68%
- proportion of cells in G0/G1 phase (A549 cells [2]; A549, 2.5 μM, control 26.57%): 23.62%
- proportion of cells in G2/M phase (A549 cells [2]; A549, 2.5 μM, control 29.4%): 25.7%
- G0/G1 (%) (A549 cells [2]; A549, 25 μM, 48 h, DMSO 26.57): 23.62%
- G2/M (%) (A549 cells [2]; A549, 25 μM, 48 h, DMSO 29.40): 25.70%
- S (%) (A549 cells [2]; A549, 25 μM, 48 h, DMSO 44.03): 50.68%
- induction of A549 cell apoptosis by AO staining (in words) (A549 cells [3]): can induce A549 cell apoptosis
- apoptotic cells (early + late) (A549 cells [4]): 34.9%
- selectivity for H1975 cells (in words) (H1975 cells; versus HepG2, A549, MCF-7): slight selectivity

- IC50 (MCF-7 cells; MCF-7, MTT, 72 h): 6.21 ± 0.68 µM
- IC50 (H1975 cells; read-out: Anti-proliferative activity IC50, H1975, H1975, MTT, 72 h): 32.8 ± 1.27 µM
- IC50 (HepG2 cells; HepG2, MTT, 72 h): 5.04 ± 0.64 µM
- IC50 (A549 cells [5]; A549, MTT, 72 h): 9.48 ± 0.86 µM
Compound: (S,E)-N-(4-((3-chloro-4-fluorophenyl)amino)-7-((tetrahydrofuran-3-yl)oxy)quinazolin-6-yl)-2-(4-(3-(diethylamin o)propoxy)benzylidene)hydrazine-1-carboxamide [Compound 49]
- inhibitory activity against H1975 cells (in words) (H1975 cells; H1975, MTT): poorer cellular activity
